Data reported in ChEMBL document CHEMBL1138555, “N-acylated and N,N'-diacylated imidazolidine-2-thione derivatives and N,N'-diacylated tetrahydropyrimidine-2(1H)-thione analogues: synthesis and antiproliferative activity” (Eur J Med Chem, 2009).
Calls of active or inactive are those of the source. The rule behind the calls is not given here.

Tests used:
[1] = test system: SW-620; assay: Growth inhibition of human SW620 cells after 48 hrs by sulforhodamine B assay; format: functional; settings: SW-620, 48 h
How it was run: (§1)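 NCI in vitro panel screen. Compounds tested at five 10-fold dilutions, 10^-4 to 10^-8 M. Cells in 96-well plates were exposed for the last 48 h of a 72 h incubation. Viability/growth was read by sulforhodamine B protein assay. GI50 is the concentration giving 50% growth inhibition. Values beyond the tested range are reported as greater or less than the maximum or minimum concentration.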

[2] = test system: HL-60(TB); assay: Growth inhibition of human HL-60(TB) cells after 48 hrs by sulforhodamine B assay; format: functional; settings: HL-60, 48 h
How it was run: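 NCI 60-cell-line screen protocol: cells exposed to compound at five 10-fold dilutions from 10^-4 to 10^-8 M for the last 48 h of a 72 h incubation. Sulforhodamine B protein assay estimated viability/growth. GI50 (50% growth inhibition) derived; where not reached or exceeded, reported as greater or less than the highest or lowest concentration tested.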

[3] = test system: MDA-MB-435; assay: Growth inhibition of human MDA-MB-435 cells after 48 hrs by sulforhodamine B assay; format: functional; settings: MDA-MB-435, 48 h
How it was run: (§2)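 NCI screen panel. Five 10-fold concentrations from 10^-4 to 10^-8 M. Exposure for the last 48 h of a 72 h incubation. Growth estimated by sulforhodamine B protein assay. GI50 is the concentration giving 50% growth inhibition. Where that level was not reached or was exceeded, the value is given as above or below the highest or lowest concentration tested.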

[4] = test system: SF-295; assay: Growth inhibition of human SF295 cells after 48 hrs by sulforhodamine B assay; format: functional; settings: SF-295, 48 h; how it was run: as §2
[5] = test system: IGROV-1; assay: Growth inhibition of human IGROV1 cells after 48 hrs by sulforhodamine B assay; format: functional; settings: IGROV-1, 48 h; how it was run: as §2
[6] = test system: 786-0; assay: Growth inhibition of human 786-0 cells after 48 hrs by sulforhodamine B assay; format: functional; settings: 786-0, 48 h; how it was run: as §2
[7] = test system: HT-29; assay: Growth inhibition of human HT-29 cells after 48 hrs by sulforhodamine B assay; format: functional; settings: HT-29, 48 h; how it was run: as §2
[8] = test system: T47D; assay: Growth inhibition of human T47D cells after 48 hrs by sulforhodamine B assay; format: functional; how it was run: as §1
[9] = test system: LOX IMVI; assay: Growth inhibition of human LOXIMVI cells after 48 hrs by sulforhodamine B assay; format: functional; how it was run: as §2
[10] = test system: HCT-15; assay: Growth inhibition of human HCT15 cells after 48 hrs by sulforhodamine B assay; format: functional; settings: HCT-15, 48 h; how it was run: as §2
[11] = test system: TK-10; assay: Growth inhibition of human TK10 cells after 48 hrs by sulforhodamine B assay; format: functional; settings: TK-10, 48 h; how it was run: as §1
[12] = test system: NCI-H460; assay: Growth inhibition of human NCI-H460 cells after 48 hrs by sulforhodamine B assay; format: functional; settings: NCI-H460, 48 h; how it was run: as §2
[13] = test system: HOP-62; assay: Growth inhibition of human HOP62 cells after 48 hrs by sulforhodamine B assay; format: functional; settings: HOP-62, 48 h; how it was run: as §2
[14] = test system: OVCAR-4; assay: Growth inhibition of human OVCAR4 cells after 48 hrs by sulforhodamine B assay; format: functional; settings: OVCAR-4, 48 h; how it was run: as §2
[15] = test system: SK-MEL-5; assay: Growth inhibition of human SK-MEL-5 cells after 48 hrs by sulforhodamine B assay; format: functional; settings: SK-MEL-5, 48 h; how it was run: as §2
[16] = test system: SNB-75; assay: Growth inhibition of human SNB75 cells after 48 hrs by sulforhodamine B assay; format: functional; settings: SNB-75, 48 h; how it was run: as §1
[17] = test system: M14; assay: Growth inhibition of human M14 cells after 48 hrs by sulforhodamine B assay; format: functional; settings: M14, 48 h; how it was run: as §2
[18] = test system: COLO 205; assay: Growth inhibition of human COLO205 cells after 48 hrs by sulforhodamine B assay; format: functional; settings: COLO 205, 48 h; how it was run: as §2
[19] = test system: SNB-19; assay: Growth inhibition of human SNB19 cells after 48 hrs by sulforhodamine B assay; format: functional; settings: SNB-19, 48 h; how it was run: as §1
[20] = test system: ACHN; assay: Growth inhibition of human ACHN cells after 48 hrs by sulforhodamine B assay; format: functional; how it was run: as §2
[21] = test system: UACC-62; assay: Growth inhibition of human UACC62 cells after 48 hrs by sulforhodamine B assay; format: functional; settings: UACC-62, 48 h; how it was run: as §1
[22] = test system: MCF7; assay: Growth inhibition of human MCF7 cells after 48 hrs by sulforhodamine B assay; format: functional; settings: MCF7, 48 h; how it was run: as §2
[23] = test system: SK-MEL-28; assay: Growth inhibition of human SK-MEL-28 cells after 48 hrs by sulforhodamine B assay; format: functional; settings: SK-MEL-28, 48 h; how it was run: as §2
[24] = test system: EKVX; assay: Growth inhibition of human EKVX cells after 48 hrs by sulforhodamine B assay; format: functional; how it was run: as §2
[25] = test system: SF-268; assay: Growth inhibition of human SF268 cells after 48 hrs by sulforhodamine B assay; format: functional; settings: SF-268, 48 h; how it was run: as §2
[26] = test system: HOP-92; assay: Growth inhibition of human HOP92 cells after 48 hrs by sulforhodamine B assay; format: functional; settings: HOP-92, 48 h; how it was run: as §2
[27] = test system: MOLT-4; assay: Growth inhibition of human MOLT4 cells after 48 hrs by sulforhodamine B assay; format: functional; settings: MOLT-4, 48 h; how it was run: as §2
[28] = test system: DU-145; assay: Growth inhibition of human DU145 cells after 48 hrs by sulforhodamine B assay; format: functional; settings: DU-145, 48 h; how it was run: as §2
[29] = test system: K562; assay: Growth inhibition of human K562 cells after 48 hrs by sulforhodamine B assay; format: functional; settings: K562, 48 h; how it was run: as §2
[30] = test system: Malme-3M; assay: Growth inhibition of human MALME-3M cells after 48 hrs by sulforhodamine B assay; format: functional; how it was run: as §2
[31] = test system: A549; assay: Growth inhibition of human A549 cells after 48 hrs by sulforhodamine B assay; format: functional; settings: A549, 48 h; how it was run: as §2
[32] = test system: KM12; assay: Growth inhibition of human KM12 cells after 48 hrs by sulforhodamine B assay; format: functional; settings: KM12, 48 h; how it was run: as §2
[33] = test system: BT-549; assay: Growth inhibition of human BT549 cells after 48 hrs by sulforhodamine B assay; format: functional; settings: BT-549, 48 h; how it was run: as §2
[34] = test system: HCT-116; assay: Growth inhibition of human HCT116 cells after 48 hrs by sulforhodamine B assay; format: functional; settings: HCT-116, 48 h; how it was run: as §2
[35] = test system: UO-31; assay: Growth inhibition of human UO31 cells after 48 hrs by sulforhodamine B assay; format: functional; settings: UO-31, 48 h; how it was run: as §1
[36] = test system: MT4; assay: Antiproliferative activity against human MT4 cells assessed as reduction of growth by MTT assay; format: functional, cell-based
How it was run: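 MT-4 lymphoblastoid T cells (ATCC) in RPMI 1640 with 10% FCS, penicillin/streptomycin, checked for mycoplasma. 1 × 10⁴ mock-infected cells per well with serial dilutions from a 100 mM DMSO stock. Incubated 4 days at 37 °C, viable cells counted by MTT. IC50 versus untreated controls by linear regression. Mean of three separate experiments.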

[37] = test system: NCI-H322M; assay: Growth inhibition of human NCI-H322M cells after 48 hrs by sulforhodamine B assay; format: functional; how it was run: as §2
[38] = test system: SR; assay: Growth inhibition of human SR cells after 48 hrs by sulforhodamine B assay; format: functional; how it was run: as §1
[39] = test system: SK-OV-3; assay: Growth inhibition of human SKOV3 cells after 48 hrs by sulforhodamine B assay; format: functional; settings: SK-OV-3, 48 h; how it was run: as §2
[40] = test system: OVCAR-3; assay: Growth inhibition of human OVCAR-3 cells after 48 hrs by sulforhodamine B assay; format: functional; settings: OVCAR-3, 48 h; how it was run: as §2
[41] = test system: SF-539; assay: Growth inhibition of human SF539 cells after 48 hrs by sulforhodamine B assay; format: functional; settings: SF-539, 48 h; how it was run: as §2
[42] = Growth inhibition of human […] cells after 48 hrs by sulforhodamine B assay; format: functional; how it was run: as §2
[43] = test system: U-251; assay: Growth inhibition of human U251 cells after 48 hrs by sulforhodamine B assay; format: functional; settings: U-251, 48 h; how it was run: as §1
[44] = test system: MDA-MB-231; assay: Growth inhibition of human MDA-MB-231 cells after 48 hrs by sulforhodamine B assay; format: functional; settings: MDA-MB-231, 48 h; how it was run: as §2
[45] = test system: PC-3; assay: Growth inhibition of human PC3 cells after 48 hrs by sulforhodamine B assay; format: functional; settings: PC-3, 48 h; how it was run: as §2
[46] = test system: SN12C; assay: Growth inhibition of human SN12C cells after 48 hrs by sulforhodamine B assay; format: functional; how it was run: as §1
[47] = test system: OVCAR-8; assay: Growth inhibition of human OVCAR8 cells after 48 hrs by sulforhodamine B assay; format: functional; settings: OVCAR-8, 48 h; how it was run: as §2
[48] = test system: CAKI-1; assay: Growth inhibition of human Caki1 cells after 48 hrs by sulforhodamine B assay; format: functional; settings: CAKI-1, 48 h; how it was run: as §2
[49] = test system: Human immunodeficiency virus 1; assay: Antiviral activity against HIV1 in human MT4 cells assessed as prevention of virus-induced cytopathogenicity; format: functional, organism-based
How it was run: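 MT-4 cells, 1 × 10⁴ per well, with serial compound dilutions from a 100 mM DMSO stock. Infected with HIV-1 at 100 CCID50. Four-day incubation at 37 °C, then viable cells measured by MTT. Read-out is inhibition of virus-induced cytopathogenicity, assessed at non-cytotoxic concentrations.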

## CC(=O)/C(=C/N1CCN(C(=O)c2ccco2)C1=S)C(=O)c1ccccc1
[1]
  GI50: 6.1 µM
[2]
  GI50: 8.2 µM
[3]
  GI50: 10.7 µM
[4]
  GI50: 19.3 µM
[5]
  GI50: 10.9 µM
[6]
  GI50: 11.2 µM
[7]
  GI50: 16.9 µM
[8]
  GI50: 4.3 µM
[9]
  GI50: 8.9 µM
[10]
  GI50: 4.7 µM
[11]
  GI50: 10.6 µM
[12]
  GI50: 7 µM
[13]
  GI50: 11.7 µM
[14]
  GI50: 20.1 µM
[15]
  GI50: 8.1 µM
[16]
  GI50: 10.9 µM
[17]
  GI50: 6.3 µM
[18]
  GI50: 16.5 µM
[19]
  GI50: 16.3 µM
[20]
  GI50: 6.9 µM
[21]
  GI50: 7.3 µM
[22]
  GI50: 1.3 µM
[23]
  GI50: 28 µM
[24]
  GI50: 7.9 µM
[25]
  GI50: 10.7 µM
[26]
  GI50: 11.1 µM
[27]
  GI50: 15.9 µM
[28]
  GI50: 11 µM
[29]
  GI50: 6.7 µM
[30]
  GI50: 9.3 µM
[31]
  GI50: 10.8 µM
[32]
  GI50: 8.4 µM
[33]
  GI50: 5.6 µM
[34]
  GI50: 6.4 µM
[35]
  GI50: 8.8 µM
[36]
  IC50: 5 µM
[37]
  GI50: 27.9 µM
[38]
  GI50: 2.7 µM
[39]
  GI50: 17.5 µM
[40]
  GI50: 17.2 µM
[41]
  GI50: 1.1 µM
[42]
  GI50: 3.8 µM
[43]
  GI50: 13.4 µM
[44]
  GI50: 9.5 µM
[45]
  GI50: 17.1 µM
[46]
  GI50: 7.7 µM
[47]
  GI50: 8.8 µM
[48]
  GI50: 9.3 µM

## CCOC(=O)/C(=C/N1CCNC1=S)C(=O)c1ccccc1
[49]
  Activity: inactive

## CC(C)(C)C(=O)/C(C#N)=C/N1CCNC1=S
[49]
  Activity: inactive
